Experimental data gathered from unrelated publications.
Effect on: cell growth or viability

| SMILES | cell line | assay | setting | quantity | value |
| --- | --- | --- | --- | --- | --- |
| COc1ccc2c(c1)[nH]c1c(C)nccc12 | PC-12 | MTT | 48 h | IC50 | 18000 nM |
| N.N.[Cl][Pt][Cl] | SW480 | MTT | 48 h | IC50 | 13400 nM |
| Cc1cccc(-n2ncc(Cl)c(Cl)c2=O)c1 | NCI-H2030 | resazurin | 96 h | IC50 | 270 nM |
| CC1=C(O)C(=O)C=C2C1=CC=C1[C@@]2(C)CC[C@@]2(C)[C@@H]3C[C@](C)(C(=O)OCCCn4cc(C=O)c5ccccc54)CC[C@]3(C)CC[C@]12C | MGC-803 | MTT | 48 h | IC50 | 340 nM |
| Cc1cc(N(CCOS(C)(=O)=O)CCOS(C)(=O)=O)ccc1C=O | A498 |  |  | IC50 | 0.0463 µg/mL |
| N.N.[Cl][Pt][Cl] | MGC-803 | MTT | 24 h | IC50 | 29500 nM |
| C[C@H]1CN(c2ccncc2NC(=O)c2ccc(F)c(-c3c(F)cccc3F)n2)C[C@@H](N)[C@@H]1O | MM1.S | thymidine uptake | 72 h | GI50 | 22 nM |
| CC1=C(O)C(=O)C=C2C1=CC=C1[C@@]2(C)CC[C@@]2(C)[C@@H]3C[C@](C)(C(=O)O)CC[C@]3(C)CC[C@]12C | MGC-803 | MTT | 48 h | IC50 | 350 nM |
| Cc1cc(N(CCO)CCO)ccc1C=O | A498 |  |  | IC50 | > 10 µg/mL |
